Measurements reported in ChEMBL document CHEMBL1781919, “Synthesis and anticonvulsant properties of 1-(amino-N-arylmethanethio)-3-(1-substituted benzyl-2, 3-dioxoindolin-5-yl) urea derivatives” (Eur J Med Chem, 2011).
Activity calls are given as the source filed them. The rule behind the calls is not given here.

Experiments:
[1] = Octanol-phosphate buffer partition coefficient, log P of the compound; type: physicochemical
Procedure, shortened: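 Octanol and phosphate buffer partition run at room temperature (29 °C). After separation, the phases are membrane-filtered and drug in the aqueous phase is measured by UV. PC = (Ct − Ca)/Ca, where Ct is total drug concentration and Ca is aqueous-phase concentration.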

Mus musculus [2] = assay: Anticonvulsant activity in mouse assessed as protection against maximal electroshock-induced seizures at 30 mg/kg, ip after 0.5 hrs; type: functional, organism-based; parameters: dose 30 mg/kg
Procedure, shortened: (§1)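 Mouse Test 1: i.p. dosing at 0.01 mL/g. Sets of one, three and one animals receive 30, 100 and 300 mg/kg respectively, each tested at 0.5 h and 4.0 h. Score is N/F, the number of animals protected over the number tested. Screening performed by NINDS following the ADD program protocol.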

Mus musculus [3] = assay: Anticonvulsant activity in mouse assessed as protection against maximal electroshock-induced seizures at 30 mg/kg, ip after 4 hrs; type: functional, organism-based; parameters: dose 30 mg/kg; procedure, shortened: as §1
Mus musculus [4] = assay: Anticonvulsant activity in mouse assessed as protection against maximal electroshock-induced seizures at 100 mg/kg, ip after 0.5 hrs; type: functional, organism-based; parameters: dose 100 mg/kg; procedure, shortened: as §1
Mus musculus [5] = assay: Anticonvulsant activity in mouse assessed as protection against maximal electroshock-induced seizures at 100 mg/kg, ip after 4 hrs; type: functional, organism-based; parameters: dose 100 mg/kg; procedure, shortened: as §1
Mus musculus [6] = assay: Anticonvulsant activity in mouse assessed as protection against maximal electroshock-induced seizures at 300 mg/kg, ip after 0.5 hrs; type: functional, organism-based; parameters: dose 300 mg/kg; procedure, shortened: as §1
Mus musculus [7] = assay: Anticonvulsant activity in mouse assessed as protection against maximal electroshock-induced seizures at 300 mg/kg, ip after 4 hrs; type: functional, organism-based; parameters: dose 300 mg/kg; procedure, shortened: as §1
Mus musculus [8] = assay: Anticonvulsant activity in mouse assessed as protection against subcutaneous pentylenetetrazole-induced seizures at 30 mg/kg, ip after 0.5 hrs; type: functional, organism-based; parameters: dose 30 mg/kg
Mus musculus [9] = assay: Anticonvulsant activity in mouse assessed as protection against subcutaneous pentylenetetrazole-induced seizures at 30 mg/kg, ip after 4 hrs; type: functional, organism-based; parameters: dose 30 mg/kg
Mus musculus [10] = assay: Anticonvulsant activity in mouse assessed as protection against subcutaneous pentylenetetrazole-induced seizures at 100 mg/kg, ip after 0.5 hrs; type: functional, organism-based; parameters: dose 100 mg/kg
Mus musculus [11] = assay: Anticonvulsant activity in mouse assessed as protection against subcutaneous pentylenetetrazole-induced seizures at 100 mg/kg, ip after 4 hrs; type: functional, organism-based; parameters: dose 100 mg/kg
Mus musculus [12] = assay: Anticonvulsant activity in mouse assessed as protection against subcutaneous pentylenetetrazole-induced seizures at 300 mg/kg, ip after 0.5 hrs; type: functional, organism-based; parameters: dose 300 mg/kg
Mus musculus [13] = assay: Anticonvulsant activity in mouse assessed as protection against subcutaneous pentylenetetrazole-induced seizures at 300 mg/kg, ip after 4 hrs; type: functional, organism-based; parameters: dose 300 mg/kg
Mus musculus [14] = assay: Neurotoxicity in mouse assessed as minimum motor impairment at 30 mg/kg, ip after 0.5 hrs by rotarod test; type: toxicity, organism-based; parameters: dose 30 mg/kg, route intraperitoneal; conditions: in vivo
Procedure, shortened: (§2)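 Rotorod test for minimal motor impairment in mice given 30, 100 or 300 mg/kg i.p. at 0.01 mL/g, using sets of one, three and one animals, at 0.5 h and 4.0 h. Animals are observed at each dose and time. Score is N/F, the number showing toxicity over the number tested.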

Mus musculus [15] = assay: Neurotoxicity in mouse assessed as minimum motor impairment at 30 mg/kg, ip after 4 hrs by rotarod test; type: toxicity, organism-based; parameters: dose 30 mg/kg, route intraperitoneal; conditions: in vivo; procedure, shortened: as §2
Mus musculus [16] = assay: Neurotoxicity in mouse assessed as minimum motor impairment at 100 mg/kg, ip after 0.5 hrs by rotarod test; type: toxicity, organism-based; parameters: dose 100 mg/kg, route intraperitoneal; conditions: in vivo; procedure, shortened: as §2
Mus musculus [17] = assay: Neurotoxicity in mouse assessed as minimum motor impairment at 100 mg/kg, ip after 4 hrs by rotarod test; type: toxicity, organism-based; parameters: dose 100 mg/kg, route intraperitoneal; conditions: in vivo; procedure, shortened: as §2
Mus musculus [18] = assay: Neurotoxicity in mouse assessed as minimum motor impairment at 300 mg/kg, ip after 0.5 hrs by rotarod test; type: toxicity, organism-based; parameters: dose 300 mg/kg, route intraperitoneal; conditions: in vivo; procedure, shortened: as §2
Mus musculus [19] = assay: Neurotoxicity in mouse assessed as minimum motor impairment at 300 mg/kg, ip after 4 hrs by rotarod test; type: toxicity, organism-based; parameters: dose 300 mg/kg, route intraperitoneal; conditions: in vivo; procedure, shortened: as §2

logP [1] | SMILES | Activity (Mus musculus [2]) | Activity (Mus musculus [3]) | Activity (Mus musculus [4]) | Activity (Mus musculus [5]) | Activity (Mus musculus [6]) | Activity (Mus musculus [7]) | Activity (Mus musculus [8]) | Activity (Mus musculus [9]) | Activity (Mus musculus [10]) | Activity (Mus musculus [11]) | Activity (Mus musculus [12]) | Activity (Mus musculus [13]) | Activity (Mus musculus [14]) | Activity (Mus musculus [15]) | Activity (Mus musculus [16]) | Activity (Mus musculus [17]) | Activity (Mus musculus [18]) | Activity (Mus musculus [19])
3.24 | COc1ccc(NC(=S)NC(=O)Nc2ccc3c(c2)C(=O)C(=O)N3Cc2ccccc2Cl)cc1 | inactive | inactive | inactive | inactive | inactive | inactive | inactive | inactive | inactive | inactive | inactive | inactive | Non-toxic | Non-toxic | Non-toxic | Non-toxic | Non-toxic | Non-toxic
3.98 | O=C(NC(=S)Nc1ccccc1Cl)Nc1ccc2c(c1)C(=O)C(=O)N2Cc1ccccc1Cl | inactive | inactive | inactive | inactive | inactive | inactive | inactive | inactive | inactive | inactive | inactive | inactive | Non-toxic | Non-toxic | Non-toxic | Non-toxic | Non-toxic | Non-toxic
2.48 | O=C(NC(=S)Nc1ccccc1)Nc1ccc2c(c1)C(=O)C(=O)N2Cc1ccccc1 | inactive | inactive | inactive | inactive | inactive | inactive | inactive | inactive | inactive | inactive | inactive | inactive | Non-toxic | Non-toxic | Non-toxic | Non-toxic | Non-toxic | Non-toxic
2.92 | Cc1cccc(NC(=S)NC(=O)Nc2ccc3c(c2)C(=O)C(=O)N3Cc2ccccc2)c1 | inactive | inactive | inactive | inactive | inactive | inactive | inactive | inactive | inactive | inactive | inactive | inactive | Non-toxic | Non-toxic | Non-toxic | Non-toxic | Non-toxic | Non-toxic
2.98 | Cc1ccccc1NC(=S)NC(=O)Nc1ccc2c(c1)C(=O)C(=O)N2Cc1ccccc1 | inactive | inactive | inactive | inactive | inactive | inactive | inactive | inactive | inactive | inactive | inactive | inactive | Non-toxic | Non-toxic | Non-toxic | Non-toxic | Non-toxic | Non-toxic
3.72 | Cc1cccc(NC(=S)NC(=O)Nc2ccc3c(c2)C(=O)C(=O)N3Cc2ccccc2Cl)c1 | inactive | inactive | inactive | inactive | inactive | Active | inactive | inactive | inactive | inactive | inactive | Active | Non-toxic | Non-toxic | Non-toxic | Non-toxic | Non-toxic | Non-toxic
2.38 | COc1ccccc1NC(=S)NC(=O)Nc1ccc2c(c1)C(=O)C(=O)N2Cc1ccccc1 | inactive | inactive | inactive | inactive | Active | Active | inactive | inactive | inactive | inactive | inactive | inactive | Non-toxic | Non-toxic | Non-toxic | Non-toxic | Non-toxic | Non-toxic
3.19 | COc1cccc(NC(=S)NC(=O)Nc2ccc3c(c2)C(=O)C(=O)N3Cc2ccccc2Cl)c1 | inactive | inactive | inactive | inactive | inactive | inactive | inactive | inactive | inactive | inactive | inactive | inactive | Non-toxic | Non-toxic | Non-toxic | Non-toxic | Non-toxic | Non-toxic
3.01 | O=C(NC(=S)Nc1ccccc1Cl)Nc1ccc2c(c1)C(=O)C(=O)N2Cc1ccccc1 | inactive | inactive | inactive | inactive | inactive | inactive | inactive | inactive | inactive | inactive | inactive | inactive | Non-toxic | Non-toxic | Non-toxic | Non-toxic | Non-toxic | Non-toxic
2.96 | Cc1ccc(NC(=S)NC(=O)Nc2ccc3c(c2)C(=O)C(=O)N3Cc2ccccc2)cc1 | inactive | inactive | inactive | inactive | inactive | inactive | inactive | inactive | inactive | inactive | inactive | inactive | Non-toxic | Non-toxic | Non-toxic | Non-toxic | Non-toxic | Non-toxic
2.4 | COc1cccc(NC(=S)NC(=O)Nc2ccc3c(c2)C(=O)C(=O)N3Cc2ccccc2)c1 | inactive | inactive | inactive | inactive | inactive | inactive | inactive | inactive | inactive | inactive | inactive | inactive | Non-toxic | Non-toxic | Non-toxic | Non-toxic | Non-toxic | Non-toxic
